Screening results deposited in PubChem by several laboratories.
Only some compounds are listed: those with a hit (about 2% of all), similar ones and a draw of the others.
FGF22 binding: binders of recombinant human FGF22 by thermal shift. Q9HCT0. SYPRO orange fluorescence; percent of sucrose octasulfate shift, DMSO zero. activity (Tm shift, normalised), % at 9.99 µM. 340,000 tested, 1.5% active;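 active = mean Tm shift, scaled 0 neutral to 100 positive control, at about 1.3% or above, every replicate too, limit read from the data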
Exocytosis inh: blocks lytic granule exocytosis; AID 651702; inhibition, % at 10 µM; TALL-104 LAMP-1 surface exposure, flow cytometry; cells stimulated with thapsigargin and PMA; 360,000 tested, 0.66% active;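 active = inhibition above about 55%, limit read from the data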
VLA-4 inh: inhibition in a human VLA-4 binding assay | 330,000 tested, 0.2% active | P13612 | VLA-4 expressing cells, ligand binding flow cytometry | inhibition, % (about 7 µM as worked out from the volumes in the protocol); in the data active = inhibition above about 50%
Target sequence (P13612 whole entry, looked up): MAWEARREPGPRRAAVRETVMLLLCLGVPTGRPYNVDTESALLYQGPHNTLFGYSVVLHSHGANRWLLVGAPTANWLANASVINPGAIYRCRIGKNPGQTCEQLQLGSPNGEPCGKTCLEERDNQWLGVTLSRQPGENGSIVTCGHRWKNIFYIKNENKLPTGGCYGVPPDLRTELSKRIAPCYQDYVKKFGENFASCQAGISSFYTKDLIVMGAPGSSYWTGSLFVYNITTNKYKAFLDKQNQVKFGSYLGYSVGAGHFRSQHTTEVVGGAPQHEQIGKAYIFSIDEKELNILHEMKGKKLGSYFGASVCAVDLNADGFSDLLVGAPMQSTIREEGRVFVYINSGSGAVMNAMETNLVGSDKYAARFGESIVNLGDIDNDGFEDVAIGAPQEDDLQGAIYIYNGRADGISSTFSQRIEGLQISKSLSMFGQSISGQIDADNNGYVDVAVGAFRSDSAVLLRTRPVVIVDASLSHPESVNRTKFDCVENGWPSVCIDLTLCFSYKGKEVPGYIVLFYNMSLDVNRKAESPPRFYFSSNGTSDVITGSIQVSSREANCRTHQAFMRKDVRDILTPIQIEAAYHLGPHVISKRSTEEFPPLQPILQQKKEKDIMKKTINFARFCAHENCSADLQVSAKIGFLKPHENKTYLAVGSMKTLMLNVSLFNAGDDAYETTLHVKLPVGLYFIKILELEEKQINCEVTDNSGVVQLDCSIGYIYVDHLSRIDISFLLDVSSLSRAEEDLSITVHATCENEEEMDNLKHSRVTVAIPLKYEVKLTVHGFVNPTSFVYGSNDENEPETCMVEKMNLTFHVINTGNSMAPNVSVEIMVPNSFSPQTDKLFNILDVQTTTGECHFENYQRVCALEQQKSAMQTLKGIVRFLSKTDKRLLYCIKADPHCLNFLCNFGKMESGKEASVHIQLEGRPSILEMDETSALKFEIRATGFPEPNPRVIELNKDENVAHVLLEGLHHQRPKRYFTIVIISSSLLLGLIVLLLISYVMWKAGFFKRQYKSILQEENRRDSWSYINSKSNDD
DAGLB inh: diacylglycerol lipase beta (human) inhibition; Q8NCG7; 340,000 tested, 0.059% active; inhibition, % at 5.17 µM; HEK293T DAGLB membrane lysate, EnzChek fluorogenic substrate; in the data active = inhibition above about 34%
MT1-MMP act inh: inhibitors of human MT1-MMP activation; P50281; HT1080 RFP-PRO-GFP cells, GFP/RFP ratio fluorescence, overnight; percent of plate control window, DMSO zero; GFP/RFP ratio change, % at 20 µM; 360,000 tested, 0.061% active; AID 651647;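 active = GFP/RFP ratio change of at least 30% with cell ATP level not reduced by more than half and red fluorescence within 50% of control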
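system = RFP-PRO-GFP reporter HT1080 cells | dosing = 20 µM single dose, 1% DMSO | timing = overnight cell settling, then overnight compound exposure, 37 °C, 5% CO2 | read-out basis = GFP/RFP fluorescence ratio | controls = DMSO and RFP-L50D-GFP cell wells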
ABCB6 inh 2: human ABCB6 transporter inhibition; AID 602162; fluorescence ratio to DMSO, % at 10 µM; K562-ABCB6 porphyrin accumulation, flow cytometry, 1 h; hits give low values; 360,000 tested, 0.19% active;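 active = fluorescence ratio to DMSO below 75%, the collection mean minus 3 SD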;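 note: signal is porphyrin accumulated inside mitochondria; lower ratio means ABCB6 inhibition with less porphyrin fluorescence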
Large screens that a line does not name were inactive; ! = repeats disagree.

CC(=O)N1CC2(C1)[C@H](c1ccccc1)[C@@H](CO)N2Cc1cccc(Cl)c1	none (no result: Exocytosis inh, VLA-4 inh, DAGLB inh, MT1-MMP act inh, ABCB6 inh 2)
C[C@H](CO)N1C[C@H](C)[C@@H](CN(C)CC2CCCCC2)Oc2ccc(NC(=O)Nc3cccc4ccccc34)cc2CC1=O	none (no result: Exocytosis inh, VLA-4 inh, DAGLB inh, MT1-MMP act inh, ABCB6 inh 2)
COc1cccc(N2CCN(c3ncnc4c3[nH]c3ccccc34)CC2C)c1 (centres undefined)	none (no result: FGF22 binding, Exocytosis inh, DAGLB inh, MT1-MMP act inh, ABCB6 inh 2)
O=C(Cn1cc2c(n1)CCCC2)NC1CCCCCC1	none
Cn1nnnc1SCC(=O)Nc1cc(S(=O)(=O)N2CCCC2)ccc1Cl	none
C[C@H](CO)N1C[C@H](C)[C@H](CN(C)S(=O)(=O)c2cccs2)Oc2ncc(-c3ccc(F)cc3)cc2C1=O	none (no result: Exocytosis inh, VLA-4 inh, DAGLB inh, MT1-MMP act inh, ABCB6 inh 2)
O=C1CC(c2ccccc2)c2cc(O)ccc2O1 (centres undefined)	none
O=C(C[C@@H]1C=C[C@H](NS(=O)(=O)c2ccccc2)[C@@H](CO)O1)NCc1ccncn1	none (no result: Exocytosis inh, VLA-4 inh, DAGLB inh, MT1-MMP act inh, ABCB6 inh 2)
CCCC(=O)Nc1ccc2c(c1)OC[C@H](C)N(C(=O)CC1CC1)C[C@@H](C)[C@H](OC)CN(C)C2=O	none (no result: Exocytosis inh, VLA-4 inh, DAGLB inh, MT1-MMP act inh, ABCB6 inh 2)
CO[C@@H]1CN(C)C(=O)c2ccc(NS(=O)(=O)c3cccc(C)c3)cc2OC[C@H](C)NC[C@@H]1C	none (no result: Exocytosis inh, VLA-4 inh, DAGLB inh, MT1-MMP act inh, ABCB6 inh 2)
CCCNC(=O)c1ccc(C2SCC(=O)N2Cc2ccccc2)cc1 (centres undefined)	FGF22 binding 44.4
CO[C@H]1CN(C)C(=O)c2cc(NC(C)=O)ccc2OC[C@@H](C)N(C(=O)C2CCOCC2)C[C@H]1C	none (no result: Exocytosis inh, VLA-4 inh, DAGLB inh, MT1-MMP act inh, ABCB6 inh 2)
Cc1cccc(N2CCN(C(=O)c3ccc4nc(-c5ccco5)c(-c5ccco5)nc4c3)CC2C)c1 (centres undefined)	none (no result: FGF22 binding)
CN(C)c1nc(=NCc2ccco2)ss1	Exocytosis inh 76 (no result: FGF22 binding)
COc1ccc2[nH]c(CN3CCN(CC(C)C)C(CCO)C3)c(C)c2c1 (centres undefined)	FGF22 binding 43
COc1cc2ccccc2cc1C(=O)OCC(=O)NC1CCS(=O)(=O)C1 (centres undefined)	FGF22 binding 43
O=C(Nc1cccc(C(F)(F)F)c1)c1ccc(-n2cncn2)nc1	FGF22 binding 43.4
COc1cccc(CN2CC3(CN(C(=O)Nc4c(C)noc4C)C3)c3c([nH]c4cc(OC)ccc34)[C@H]2CO)c1	none (no result: Exocytosis inh, VLA-4 inh, DAGLB inh, MT1-MMP act inh, ABCB6 inh 2)
CN(C)S(=O)(=O)c1ccc2c(c1)nc(CCC(=O)NCC(=O)Nc1ccc(F)c(F)c1F)n2C	FGF22 binding 44 (no result: VLA-4 inh)
Cc1c(Cl)cccc1-c1ccc(C(=O)N2CCN(c3ccc([N+](=O)[O-])cc3)CC2)o1	Exocytosis inh 58 (no result: FGF22 binding)
Cc1nnc(N/N=C/c2ccc(Br)cc2)n1N	Exocytosis inh 78
COc1ccc(C(=O)c2c(C)c3cc(C)ccc3n2CC(O)CN2CCOCC2)cc1 (centres undefined)	FGF22 binding 43.6
O=C(Cn1c(NCCO)nc2ccccc21)NCCc1ccccc1	none (no result: FGF22 binding)
Cc1cc(C)nc(NC(=O)c2ccc(COc3ccccc3Cl)cc2)c1	FGF22 binding 44
Cc1cccc(-c2ncc(CN3CCN(CC(C)C)C(CCO)C3)cn2)c1 (centres undefined)	FGF22 binding 43
Cc1cc2c(OCC(O)CNC(C)(C)C)cccc2[nH]1 (centres undefined)	none (no result: FGF22 binding)
CC(C)CNC(=O)COC(=O)CCC(=O)c1cccs1	FGF22 binding 43.1
O=C(CSc1nc2[nH]ncc2c(=O)[nH]1)Nc1ccc(OC(F)(F)F)cc1	FGF22 binding 14
COc1cc(/C=C2\SC(=O)N(CCN)C2=O)ccc1OS(=O)(=O)c1cc(C)ccc1C	Exocytosis inh 73 (no result: VLA-4 inh)
CCCCC[C@@H]1C=C(C(=O)O)[C@H](c2ccc(Cl)c(Cl)c2)N1S(=O)(=O)c1ccc(C)cc1	none
CC(C)NC(=O)Nc1ccc2c(c1)C(=O)N([C@@H](C)CO)C[C@@H](C)[C@@H](CN(C)Cc1ccc(C(=O)O)cc1)OCCCC[C@@H](C)O2	none (no result: Exocytosis inh, VLA-4 inh, DAGLB inh, MT1-MMP act inh, ABCB6 inh 2)
O=C(NCC[C@@H]1CC[C@@H](NC(=O)c2cnccn2)[C@H](CO)O1)Nc1ccc(F)cc1	none (no result: Exocytosis inh, VLA-4 inh, DAGLB inh, MT1-MMP act inh, ABCB6 inh 2)
COc1ccccc1OCC(=O)NNc1c2ccccc2nc2ccccc12	Exocytosis inh 59
COc1ccc(S(=O)(=O)N2CC3(CN(Cc4ccccc4OC)[C@H](CO)c4[nH]c5cc(OC)ccc5c43)C2)cc1	none (no result: Exocytosis inh, VLA-4 inh, DAGLB inh, MT1-MMP act inh, ABCB6 inh 2)
CCOC(=O)c1cc(-c2ccc(C)cc2)n(CCC(=O)NC(C)CC)c1C (centres undefined)	none (no result: FGF22 binding)
CC(C)NC(=O)Nc1ccc2c(c1)C(=O)N([C@H](C)CO)C[C@@H](C)[C@@H](CN(C)S(=O)(=O)c1cccs1)OCCCC[C@H](C)O2	none (no result: Exocytosis inh, VLA-4 inh, DAGLB inh, MT1-MMP act inh, ABCB6 inh 2)
O=C(O)CCC(=O)/C=C/c1ccccc1	none
